Screening data deposited in PubChem BioAssay by several laboratories.
Most compounds without a hit are left out; they make up all but 4.2% or so of the library.
SKKanGAS inh: blocks kanamycin growth of S. pyogenes SKKanGAS strain. BacTiter-Glo, 6 h. inhibition, % at 7.5 µM. 300,000 tested, 1.3% active;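 active = mean replicate score, as percent of positive control median, at least 50; inconclusive = mean below 50 but one replicate at or above 50; inactive = mean and every replicate below 50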;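 also: strain carries kanamycin resistance gene driven by streptokinase promoter and grows in 40 µg/ml kanamycin; loss of luminescence reflects streptokinase promoter inhibition or plain growth inhibition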
Autophagy mod: alters autophagy in cells. MEF GFP-LC3 puncta imaging; test concentration mostly 10 µM. calls only at 10 µM (by protocol). 190,000 tested, 0.98% active. AID 463193;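 active = percentage of spot-positive cells more than 3 SD above its plate mean, without a fluorescence outlier flag or 80% toxicity; inconclusive = no clear call, values can overlap the other calls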
Insulin prom up: MIN6 insulin promoter up-regulation | MIN6 insulin promoter-GFP reporter, high-content imaging; stronger effect = higher value | z-score at 5 µM | 190,000 tested, 0.3% active;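 active = z-score above 3 at 5 µM with at least 500 cells counted in the well; inconclusive = wells under 500 cells, flagged as cytotoxic or low count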
Rad51 HR inh: Rad51 (human) homologous recombination inhibition | Q06609 | AID 1385 | 200,000 tested, 0.085% active | hRad51 DNA strand exchange, fluorescence dequenching | inhibition, % at 10 µM;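 active = inhibition above 40% at the single screening dose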
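System: hRad51 filaments on single-stranded DNA; reagent: Fluorescein- and BHQ1-tagged 47-mer duplex; compound dosing: one concentration, 10 µM final; timing: filaments 15 min 37 °C, then compound 30 min; measured by: fluorescein emission 520 nm, excitation 485 nm; benchmarks: per-plate controls and blanks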
WT yeast gro inh: growth inhibition of WT yeast, mitochondrial fusion screen. mitochondrial fusion phenotypic screen, WT strain. inhibition, % at 10 µM. 190,000 tested, 2.1% active. AID 1362; in the data active = inhibition above about 58%; tested in S. cerevisiae
KCC2 mod: modulators of human KCC2 chloride dependent transport | B-score of Tl+ flux slope (higher = more flux/activation; lower = inhibition) at 10 µM | KCC2 cells, thallium flux FluoZin-2 fluorescence | 190,000 tested, 2.2% active;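 active = thallium flux slope and its plate-corrected score both differing from the plate sample mean at a set confidence after two filtering rounds, in either direction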;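 also: slope of fluorescence scaled to starting intensity during 10 to 20 s after thallium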
Target sequence (Q9H2X9 whole entry, looked up): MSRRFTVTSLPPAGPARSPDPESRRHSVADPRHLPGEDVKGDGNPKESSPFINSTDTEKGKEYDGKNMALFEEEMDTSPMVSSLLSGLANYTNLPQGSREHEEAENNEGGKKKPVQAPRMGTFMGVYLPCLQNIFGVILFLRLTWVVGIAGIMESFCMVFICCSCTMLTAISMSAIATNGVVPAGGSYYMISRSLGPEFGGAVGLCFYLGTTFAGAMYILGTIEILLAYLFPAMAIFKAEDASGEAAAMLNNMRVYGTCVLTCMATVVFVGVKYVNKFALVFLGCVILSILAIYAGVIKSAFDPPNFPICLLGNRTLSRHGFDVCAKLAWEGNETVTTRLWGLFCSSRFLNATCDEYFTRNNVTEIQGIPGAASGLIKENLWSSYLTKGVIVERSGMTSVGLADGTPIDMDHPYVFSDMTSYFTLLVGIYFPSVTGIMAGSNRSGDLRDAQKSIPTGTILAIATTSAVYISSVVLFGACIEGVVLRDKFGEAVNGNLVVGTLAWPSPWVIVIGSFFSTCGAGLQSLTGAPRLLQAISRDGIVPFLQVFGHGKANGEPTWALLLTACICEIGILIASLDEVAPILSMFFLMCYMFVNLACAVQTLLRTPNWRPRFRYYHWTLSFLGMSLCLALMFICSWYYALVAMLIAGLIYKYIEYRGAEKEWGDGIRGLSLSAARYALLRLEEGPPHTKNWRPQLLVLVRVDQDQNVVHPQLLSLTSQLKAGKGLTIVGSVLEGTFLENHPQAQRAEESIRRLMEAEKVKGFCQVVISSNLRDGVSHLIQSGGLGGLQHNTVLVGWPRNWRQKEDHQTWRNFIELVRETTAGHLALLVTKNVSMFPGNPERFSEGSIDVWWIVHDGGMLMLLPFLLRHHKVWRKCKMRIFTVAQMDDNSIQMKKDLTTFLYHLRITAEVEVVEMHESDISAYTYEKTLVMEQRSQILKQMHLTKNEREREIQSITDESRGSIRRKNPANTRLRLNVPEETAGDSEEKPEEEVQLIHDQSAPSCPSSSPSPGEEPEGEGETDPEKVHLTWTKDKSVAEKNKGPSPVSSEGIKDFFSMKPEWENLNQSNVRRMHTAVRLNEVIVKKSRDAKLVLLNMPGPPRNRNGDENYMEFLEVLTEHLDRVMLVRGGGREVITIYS
Each line names hits and unclear results; the compound was inactive in the other large screens.

CCOC(=O)N1CCN(Cc2ccc3ccccc3c2)CC1	none (no result: Autophagy mod, Insulin prom up, Rad51 HR inh, WT yeast gro inh, KCC2 mod)
O=C(Nc1ccccc1)C(=O)Nc1ccc2c(c1)N(C(=O)C1CC1)CCC2	SKKanGAS inh 54.5 (no result: Autophagy mod, Insulin prom up, Rad51 HR inh, WT yeast gro inh, KCC2 mod)
CSc1nc2ccccc2cc1/C=C(\C#N)c1ccc(Cl)c(Cl)c1	Autophagy mod active
COc1ccccc1N1CCN(C(=O)c2ccc(Cl)c(S(=O)(=O)NCc3ccco3)c2)CC1	Autophagy mod active (no result: KCC2 mod)
CN1\C(=C/C=C/C=C/C=[N+](C)C)C(C)(C)c2ccccc21	Autophagy mod active, Insulin prom up inconclusive, WT yeast gro inh 92.2 (no result: KCC2 mod)
CC(C)Cn1c2c(c(O)c(C(=O)Nc3nccs3)c1=O)CCCC2	none (no result: Rad51 HR inh)
Cc1ccc2nc(-c3ccc(NS(=O)(=O)c4ccccc4)cc3)sc2c1	none (no result: Rad51 HR inh)
N=C(N)c1ccc(Cl)cc1	none
CC(=O)Nc1ccc(NC2=C/C(=N/S(=O)(=O)c3cccs3)c3ccccc3C2=O)cc1	Autophagy mod active, Insulin prom up inconclusive
CCCn1c(SC(C(=O)Nc2cc(C)ccc2OC)c2ccccc2)nc2ccccc2c1=O (stereo not drawn)	KCC2 mod 13.7
C=CCN1CCN(C(=O)c2cc3c(s2)CCC(CC)C3)CC1 (stereo not drawn)	none (no result: Autophagy mod, Insulin prom up, Rad51 HR inh, WT yeast gro inh, KCC2 mod)
Cc1cccc(NC(=O)Cn2c(O)c(N=NC(N)=S)c3ccccc32)c1	none (no result: Autophagy mod, WT yeast gro inh)
CCOCCCNC(=S)Nc1ccc(S(N)(=O)=O)cc1	none
CN(C)S(=O)(=O)c1cccc(NC(=O)c2ccc3c(c2)S(=O)(=O)N=C2CCCCCN23)c1	none (no result: Autophagy mod, Insulin prom up, Rad51 HR inh, WT yeast gro inh, KCC2 mod)
COc1cc(Br)c(/C=C/c2ccc3cccc(O)c3n2)cc1OC	SKKanGAS inh 85 (no result: Autophagy mod, Insulin prom up, Rad51 HR inh, WT yeast gro inh, KCC2 mod)
Cc1ccc(S(=O)(=O)N(CCCO)CC(O)CON=C2c3ccccc3-c3ccccc32)cc1 (stereo not drawn)	WT yeast gro inh 59
CC1CCc2cc(F)cc3c(=O)c(C(=O)O)cn1c23 (stereo not drawn)	none (no result: Insulin prom up)
NC1CCN(c2nc3c(cc2F)c(=O)c(C(=O)O)cn3-c2ccc(F)cc2F)C1 (stereo not drawn)	SKKanGAS inh 103.3 (no result: Autophagy mod, Insulin prom up, WT yeast gro inh, KCC2 mod)
O=C(COC(=O)c1ccc(Cl)c([N+](=O)[O-])c1)NC1CCCC1	none (no result: Autophagy mod, Insulin prom up, Rad51 HR inh, WT yeast gro inh, KCC2 mod)
CCN1/C(=C/c2sc(-c3ccccc3C)c[n+]2C)Sc2ccccc21	WT yeast gro inh 77 (no result: Insulin prom up)
C/C(=C\C(=O)c1ccc(Cl)cc1)Nc1ccc(N2CCOCC2)cc1	Autophagy mod active (no result: Rad51 HR inh)
N#C/C(=C\c1ccc(C(=O)O)cc1)c1nc2sc3c(c2c(=O)[nH]1)CCCC3	none (no result: SKKanGAS inh, Autophagy mod, WT yeast gro inh)
Cc1ccc(-c2ccc(C(=O)Nc3cccc(F)c3)o2)c2ccccc12	none
O=c1cc2c(nn1Cc1ccc(F)cc1)-c1ccccc1CC2	none (no result: Rad51 HR inh)
Cc1cc(C)cc(NC(=O)c2ccc(Cn3nc(C)c(Cl)c3C)o2)c1	WT yeast gro inh 74 (no result: Insulin prom up)
Cc1cc(C(=O)CCC(=O)NC(C)c2ccc(S(N)(=O)=O)cc2)c(C)s1 (stereo not drawn)	none (no result: Autophagy mod, Insulin prom up, Rad51 HR inh, WT yeast gro inh, KCC2 mod)
COC(=O)Cn1c2ccc(Cl)cc2c2nc(C)sc21	none (no result: Autophagy mod, WT yeast gro inh)
COc1ccc2nc(Nc3nc(CSc4nnnn4-c4ccccc4)cc(=O)[nH]3)nc(C)c2c1	Autophagy mod active
Nc1[nH]n2c(=O)cc(-c3ccccc3)nc2c1N=Nc1ccccc1	SKKanGAS inh 103.6
CCc1c(C(=O)N2CCCN(C)CC2)csc1C	none (no result: Autophagy mod, Insulin prom up, Rad51 HR inh, WT yeast gro inh, KCC2 mod)
COc1ccc(OC)c(S(=O)(=O)N2CCC(C(=O)NCc3ccccn3)CC2)c1	none (no result: Autophagy mod, Insulin prom up, Rad51 HR inh, WT yeast gro inh, KCC2 mod)
CCN(CC)c1ccc(/C=N/NC(=O)CCC(=O)NCc2ccccc2)c(O)c1	SKKanGAS inh 55.8
Oc1ccccc1N=Nc1nc(-c2ccccc2)c(-c2ccccc2)[nH]1	SKKanGAS inh 114
O=C(CNC(=O)c1ccc(F)cc1)c1ccc(Cl)cc1	none (no result: Autophagy mod, Insulin prom up, Rad51 HR inh, WT yeast gro inh, KCC2 mod)
c1ccc2c(c1)nc(CN1CCOCC1)n1c3ccccc3nc21	WT yeast gro inh 81
Cc1cc(CN(C)C)c(O)c(C2(C)CCCCC2)c1	none
COc1ccc(C2CC(c3ccccc3)=NN2C(=O)c2cccs2)cc1 (stereo not drawn)	SKKanGAS inh 59.4, WT yeast gro inh 77.8
COc1cc(/C=C/c2ccc3cccc(O)c3n2)ccc1O	SKKanGAS inh 88 (no result: Autophagy mod, Insulin prom up, Rad51 HR inh, WT yeast gro inh, KCC2 mod)
COc1ccc(N=Nc2nc(-c3ccccc3)c(-c3ccccc3)[nH]2)cc1	none (no result: Insulin prom up, Rad51 HR inh)
CSc1nc2ccccc2cc1/C=C(\C#N)c1ccccc1	none
COc1ccc(-c2nc3scc(-c4ccc(OC)c(OC)c4)c3c(=O)o2)cc1	Autophagy mod active (no result: KCC2 mod)
O=C(O)c1csc(N/N=C/c2ccc(Br)cc2)n1	Autophagy mod active (no result: Insulin prom up)
c1ccc(-c2nc3ccccc3c3nc4ccccc4n23)cc1	none
COCC(=O)Nc1sc2c(c1C(=O)OC)CCCC2	none
Cc1nc(N)nc(N)c1CCCc1ccc(Cl)c(Cl)c1	SKKanGAS inh 109.0 (no result: Autophagy mod, Insulin prom up, Rad51 HR inh, WT yeast gro inh, KCC2 mod)
Clc1cc(Cl)cc(C2=NCCC(c3ccccc3)O2)c1 (stereo not drawn)	WT yeast gro inh 75 (no result: Rad51 HR inh)
CCCCN(CCCC)c1ncnc2nc[nH]c12	WT yeast gro inh 78.4
Cc1ccc([N+](=O)[O-])cc1S(=O)(=O)n1ccnc1C	none (no result: Rad51 HR inh)
